ChEMBL document CHEMBL1208663, “Synthesis of 2-substituted-N-[4-(1-methyl-4,5-diphenyl-1H-imidazole-2-yl)phenyl]acetamide derivatives and evaluation of their anticancer activity” (Eur J Med Chem, 2010)
Values after ≈ are worked out from the molar mass of the structure shown. Active and inactive are the calls of the source. The rule behind the calls is not given here.

Assays:
[1] = tested on: MCF7; assay: Cytotoxicity against human MCF7 cells at 16 ug/ml after 24 hrs by MTT assay; format: functional
Procedure, shortened: (§1)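 MCF-7 cells grown in DMEM with 1 mM pyruvate, 10 µg/mL insulin, 10% FBS and penicillin/streptomycin at 37 °C, 5% CO2. Exposed 24 h to 0.64–80 µg/mL (DMSO stocks diluted in medium). MTT added, A540 measured. Percent viability relative to untreated cells; IC50 derived. Three experiments with four wells per concentration.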

[2] = tested on: MCF7; assay: Cytotoxicity against human MCF7 cells at 6.4 ug/ml after 24 hrs by MTT assay; format: functional; procedure, shortened: as §1
[3] = tested on: HT-29; assay: Cytotoxicity against human HT-29 cells at 80 ug/ml after 24 hrs by MTT assay; format: functional
Procedure, shortened: (§2)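 HT-29 cells grown in McCoy's 5A with 10% FBS and penicillin/streptomycin at 37 °C, 5% CO2. Treated 24 h with 0.64, 1.6, 6.4, 16, 32 or 80 µg/mL (DMSO stock diluted in medium). MTT added, absorbance read at 540 nm. Viability taken relative to untreated control (100%); IC50 calculated. Four wells per concentration, three repeat experiments.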

[4] = tested on: MCF7; assay: Cytotoxicity against human MCF7 cells at 80 ug/ml after 24 hrs by MTT assay; format: functional; procedure, shortened: as §1
[5] = tested on: MCF7; assay: Cytotoxicity against human MCF7 cells at 1.6 ug/ml after 24 hrs by MTT assay; format: functional; procedure, shortened: as §1
[6] = tested on: HT-29; assay: Inhibition of DNA synthesis in human HT-29 cells by BrdU incorporation assay; format: functional, cell-based; settings: TDE = time-dependent effect
Procedure, shortened: (§3)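 HT-29 cells (McCoy's 5A, 10% FBS) seeded at 1 × 10^3 cells/mL. Exposed to three concentrations for 24 h and 48 h at 37 °C, with DMSO solvent control. BrdU label for 2 h, then fixation and anti-BrdU-POD for 90 min. Substrate colour read at 492 nm with blank subtracted. Triplicate wells, three experiments.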

[7] = tested on: MCF7; assay: Cytotoxicity against human MCF7 cells at 32 ug/ml after 24 hrs by MTT assay; format: functional; procedure, shortened: as §1
[8] = tested on: HT-29; assay: Cytotoxicity against human HT-29 cells at 32 ug/ml after 24 hrs by MTT assay; format: functional; procedure, shortened: as §2
[9] = tested on: MCF7; assay: Cytotoxicity against human MCF7 cells at 0.64 ug/ml after 24 hrs by MTT assay; format: functional; procedure, shortened: as §1
[10] = tested on: HT-29; assay: Cytotoxicity against human HT-29 cells at 6.4 ug/ml after 24 hrs by MTT assay; format: functional; procedure, shortened: as §2
[11] = tested on: HT-29; assay: Cytotoxicity against human HT-29 cells at 0.64 ug/ml after 24 hrs by MTT assay; format: functional; procedure, shortened: as §2
[12] = tested on: HT-29; assay: Cytotoxicity against human HT-29 cells at 1.6 ug/ml after 24 hrs by MTT assay; format: functional; procedure, shortened: as §2
[13] = tested on: HT-29; assay: Cytotoxicity against human HT-29 cells after 24 hrs by MTT assay; format: functional, cell-based; settings: HT-29, 24 h; procedure, shortened: as §2
[14] = tested on: HT-29; assay: Induction of apoptosis in human HT-29 cells assessed as DNA fragmentation after 24 hrs by gel electrophoresis
[15] = tested on: MCF7; assay: Cytotoxicity against human MCF7 cells after 24 hrs by MTT assay; format: functional, cell-based; settings: MCF7, 24 h; procedure, shortened: as §1
[16] = tested on: HT-29; assay: Inhibition of DNA synthesis in human HT-29 cells after 48 hrs by BrdU incorporation assay; format: functional, cell-based; procedure, shortened: as §3
[17] = tested on: MCF7; assay: Inhibition of DNA synthesis in human MCF7 cells after 48 hrs by BrdU incorporation assay; format: functional, cell-based
Procedure, shortened: (§4)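 MCF-7 cells (DMEM, pyruvate, insulin, 10% FBS) seeded at 1 × 10^3 cells/mL. Treated at three concentrations for 24 h or 48 h at 37 °C against DMSO control. Labelled with BrdU for 2 h, fixed, then anti-BrdU-POD for 90 min. Colorimetric substrate read at 492 nm after blank subtraction. Triplicate wells, repeated three times.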

[18] = tested on: HT-29; assay: Cytotoxicity against human HT-29 cells at 16 ug/ml after 24 hrs by MTT assay; format: functional; procedure, shortened: as §2
[19] = tested on: MCF7; assay: Inhibition of DNA synthesis in human MCF7 cells by BrdU incorporation assay; format: functional, cell-based; settings: TDE = time-dependent effect; procedure, shortened: as §4

| SMILES | Activity [1] | Activity [2] | Activity [3] | Activity [4] | Activity [5] | inhibition [6] | Activity [7] | Activity [8] | Activity [9] | Activity [10] | Activity [11] | Activity [12] | IC50 [13] | Activity [14] | IC50 [15] | inhibition [16] | inhibition [17] | Activity [18] | inhibition [19] |
| --- | --- | --- | --- | --- | --- | --- | --- | --- | --- | --- | --- | --- | --- | --- | --- | --- | --- | --- | --- |
| Cc1nnc(SCC(=O)Nc2ccc(-c3nc(-c4ccccc4)c(-c4ccccc4)n3C)cc2)s1 | 74.9% | 67.8% | 90.5% | 85.2% | 37.5% | tde | 83.4% | 87.1% | 35.1% | 73% | 34.8% | 39.9% | 2.7 µg/mL (≈ 5.43 µM) | Active | 3.2 µg/mL (≈ 6.43 µM) | Dose-dependent effect | Dose-dependent effect | 83.3% | tde |
| Cn1c(-c2ccc(NC(=O)CSc3nc4ccccc4o3)cc2)nc(-c2ccccc2)c1-c1ccccc1 | 56% | 42.3% | 81.5% | 76.3% | 27.4% | tde | 71.5% | 79.3% | 18.7% | 44.9% | 24.8% | 41% | 11 µg/mL (≈ 21.3 µM) | inactive | 11.2 µg/mL (≈ 21.7 µM) | Dose-dependent effect | Dose-dependent effect | 56.2% | tde |
| Cn1c(-c2ccc(NC(=O)CSc3nc4ccccc4s3)cc2)nc(-c2ccccc2)c1-c1ccccc1 | 50.3% | 27% | 82.7% | 76.6% | 2.1% |  | 59% | 66% | 0.9% | 36.8% | 9.8% | 15.3% | 18 µg/mL (≈ 33.8 µM) |  | 15.8 µg/mL (≈ 29.7 µM) |  |  | 47.2% |  |
| Cn1c(-c2ccc(NC(=O)CN3CCN(Cc4ccccc4)CC3)cc2)nc(-c2ccccc2)c1-c1ccccc1 | 28.3% | 23.8% | 54.5% | 49.5% | 13.3% |  | 33.6% | 40% | 7.2% | 26.8% | 15.5% | 26% | 65.5 µg/mL (≈ 121 µM) |  | > 80 µg/mL |  |  | 37% |  |
| CN1CCN(CC(=O)Nc2ccc(-c3nc(-c4ccccc4)c(-c4ccccc4)n3C)cc2)CC1 | 30.1% | 28.6% | 53.1% | 50.3% | 2.9% |  | 46.2% | 49.1% | 1.1% | 28.8% | 18.8% | 27.4% | 35.5 µg/mL (≈ 76.2 µM) |  | 76.5 µg/mL (≈ 164 µM) |  |  | 33.7% |  |
| CN(C)CCN1CCN(CC(=O)Nc2ccc(-c3nc(-c4ccccc4)c(-c4ccccc4)n3C)cc2)CC1 | 19.4% | 11.1% | 45.4% | 34.7% | 1.9% |  | 25.8% | 29.8% | 1.2% | 12.2% | 3.1% | 8% | > 80 µg/mL |  | > 80 µg/mL |  |  | 28.2% |  |
| Cn1c(-c2ccc(NC(=O)CCl)cc2)nc(-c2ccccc2)c1-c1ccccc1 | 15.2% | 14.2% | 76.1% | 70% | 4.3% |  | 42.8% | 53.2% | 3.4% | 15.1% | 7.2% | 14.4% | 28.7 µg/mL (≈ 71.4 µM) |  | 42.6 µg/mL (≈ 106 µM) |  |  | 23.7% |  |
